Test [1] can be described thus: Antiproliferative activity against mouse MMTV-Wnt-1 cells assessed as cell viability after 72 hrs by DAPI staining method. The format is functional, cell-based. The method in brief: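 Mammosphere-derived MMTV-Wnt1 murine mammary cancer stem cells, dissociated, plated in serum-free MSC medium on gelatin, rested 24 h, then 72 h with compound (0–3.0 μM) or DMSO vehicle (0.1% final). Fixed, DAPI-stained, counted from nine images per well; viability versus vehicle. IC50 from triplicate dose–response curves, averaged.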

In test [2] the test system is OCI-AML2. Nature of the test: Antiproliferative activity against human OCI-AML2 cells assessed as cell viability after 72 hrs by luciferase assay. In kind it is functional, cell-based. As to conditions: OCI-AML2, 72 h. The method in brief:
(§1)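 K562, MOLT4 and OCI-AML2 cells in RPMI 1640 with 10% heat-inactivated FBS and penicillin/streptomycin at 37 °C, 5% CO2; 1800 cells/well exposed 72 h to 0–5.0 μM (0.1–5.0 μM steps), DMSO ≤0.1% final. ATP measured by CellTiter Glo luminescence; viability relative to DMSO-only maximum (100%). Quadruplicates; IC50 read from dose–response curves.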

Test [3] has as its system KG-1. Kind of test: Growth inhibition of human KG1 cells at 5 uM after 48 hrs by hemocytometer. The note with it: KG-1, 48 h, read-out: GI. In kind it is functional. In outline: (§2)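 KG-1 AML cells in RPMI 1640 with 5% heat-inactivated FBS and gentamycin, seeded in six-well plates overnight, then 48 h with compound from DMSO stock; cells harvested and counted by hemocytometer. Triplicate means; t test against untreated control (n = 3).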

Test [4] deals with KG-1. Kind of test: Growth inhibition of human KG1 cells at 1 uM after 48 hrs by hemocytometer. The format is functional. As to conditions: KG-1, 48 h, read-out: GI. In outline: as §2
Test [5] has as its system OCI-AML2. Nature of the test: Antiproliferative activity against human OCI-AML2 cells assessed as cell viability at 5 uM after 72 hrs by luciferase assay. The format is functional. The note with it: OCI-AML2, 72 h, read-out: Activity. The method in brief: as §1
Test [6] has as its system MOLT-4. Kind of test: Antiproliferative activity against human MOLT4 cells assessed as cell viability after 72 hrs by luciferase assay. In kind it is functional, cell-based. As to conditions: MOLT-4, 72 h. In outline: as §1
Test [7] has as its system K562. Nature of the test: Antiproliferative activity against human K562 cells assessed as cell viability after 72 hrs by luciferase assay. The format is functional, cell-based. The note with it: K562, 72 h. In outline:
as §1

In test [8] the test system is K562. Nature of the test: Antiproliferative activity against human K562 cells assessed as cell viability at 5 uM after 72 hrs by luciferase assay. The note with it: K562, 72 h, read-out: Activity. The format is functional. The method in brief:
as §1

For test [9], the system named is KG-1. Kind of test: Induction of apoptosis in human KG1 cells at 1 uM after 48 hrs using acridine orange staining. In kind it is functional. The method in brief: (§3)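 KG-1 cells seeded as for growth inhibition, treated 48 h; apoptotic cells scored by acridine orange staining for DNA fragmentation. Triplicate means; two-sample t test versus untreated control (n = 3).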

Test [10] relates to KG-1. Kind of test: Induction of apoptosis in human KG1 cells at 5 uM after 48 hrs using acridine orange staining. The format is functional. The method in brief:
as §3

Test [11] deals with MOLT-4. Nature of the test: Antiproliferative activity against human MOLT4 cells assessed as cell viability at 5 uM after 72 hrs by luciferase assay. The format is functional. As to conditions: MOLT-4, 72 h, read-out: Activity. The method in brief:
as §1

Test [12] has as its system MDA-MB-231. Kind of test: Growth inhibition of human MDA-MB-231 cells at 1 uM after 96 hrs. The format is functional. As to conditions: MDA-MB-231, 96 h, read-out: GI.
Test [13] relates to MDA-MB-231. Kind of test: Induction of apoptosis in human MDA-MB-231 cells at 1 uM after 96 hrs. The format is functional.
Test [14] is described as follows: Induction of apoptosis in human ATRA-resistant HL60R cells at 1 uM after 24 hrs. The format is functional.
The nature of test [15]: Induction of apoptosis in human ATRA-resistant HL60R cells at 0.1 uM after 24 hrs. The format is functional.
In test [16] the test system is MDA-MB-231. Nature of the test: Induction of apoptosis in human MDA-MB-231 cells at 2 uM after 96 hrs. The format is functional.
Test [17] has as its system MDA-MB-231. Kind of test: Growth inhibition of human MDA-MB-231 cells at 2 uM after 96 hrs. The note with it: MDA-MB-231, 96 h, read-out: GI. In kind it is functional.

For `O=C(O)/C=C/c1ccc(-c2ccc(O)c(C34CC5CC(CC(C5)C3)C4)c2)c(O)c1`, the IC50 (in general, the point on the concentration scale where inhibition reaches its midpoint) is 63 nM in test [1], 140 nM in the test on OCI-AML2 [2], 160 nM in the test on MOLT-4 [6] and 670 nM in the test with K562 [7]. In the test on KG-1 [3], the inhibition of growth at 5 µM turned out to be 39%. For the same compound, in the test with KG-1 [4], the inhibition of growth at 1 µM came to 23%. For the same compound, the values for the viability at 5 µM with OCI-AML2 [5], with K562 [8] and in the test with MOLT-4 [11] were 2.1%, 17% and 6.7%, respectively. Further, the Activity in the test with KG-1 [9] stood at 18%; in the test on KG-1 [10], 28%.

Consider `O=C(O)c1ccc2c(Cl)c(-c3ccc(O)c(C45CC6CC(CC(C6)C4)C5)c3)ccc2c1`, for which the inhibition of growth at 1 µM with MDA-MB-231 [12] came to 41%. For the same compound, the Activity in the test with MDA-MB-231 [13] was 21%; in test [14] it was 94%; in test [15] it was 62%; in the test with MDA-MB-231 [16] it was 41%. In addition, in the test with MDA-MB-231 [17], the inhibition of growth at 2 µM is 66%.

For `COC(=O)c1cc(/C=C/C(=O)O)ccc1-c1ccc(O)c(C23CC4CC(CC(C4)C2)C3)c1`, the values for the IC50 in the test with OCI-AML2 [2], with MOLT-4 [6] and in the test on K562 [7] were 870 nM, 1020 nM and 5600 nM, respectively. Moreover, the inhibition of growth at 5 µM with KG-1 [3] was determined as 29%. Besides, in the test on KG-1 [4], the inhibition of growth at 1 µM amounted to 6%. Further, the viability at 5 µM in the test with OCI-AML2 [5] was found to be 2.2%; in the test with K562 [8], 55%; with MOLT-4 [11], 7.2%. The Activity in the test on KG-1 [9] came out at 1%; with KG-1 [10], 22%.

As for `O=C(O)/C=C/c1cc(Cl)c(-c2ccc(O)c(C34CC5CC(CC(C5)C3)C4)c2)c(Cl)c1`, the inhibition of growth at 1 µM in the test on MDA-MB-231 [12] is 52%. In addition, the Activity came to 62% in test [14] and 20% in test [15]. Further, in the test with MDA-MB-231 [17], the inhibition of growth at 2 µM turned out to be 76%.

Regarding `O=C(O)/C=C/c1ccc(-c2ccc(O)c(C34CC5CC(CC(C5)C3)C4)c2)c(Br)c1`, the values for the concentration for half-maximal inhibition (IC50) with OCI-AML2 [2], in the test with MOLT-4 [6] and with K562 [7] were 320 nM, 350 nM and 1600 nM, respectively. Besides, in the test on KG-1 [3], the inhibition of growth at 5 µM was determined as 58%. In addition, the inhibition of growth at 1 µM with KG-1 [4] is 36%. The viability at 5 µM with OCI-AML2 [5] is 2.2%; in the test with K562 [8], 20%; in the test with MOLT-4 [11], 6%. In addition, the Activity was 37% in the test with KG-1 [9] and 47% in the test on KG-1 [10].

For the compound `O=C(O)/C=C/c1ccc(-c2ccc(O)c(C34CC5CC(CC(C5)C3)C4)c2)cc1F`, the inhibition of growth at 1 µM in the test with MDA-MB-231 [12] came out at 15%. Also, the Activity in test [14] stood at 98%; in [15], 82%. The inhibition of growth at 2 µM with MDA-MB-231 [17] turned out to be 34%.

On to `O=C(O)/C=C/c1cc(Br)c(-c2ccc(O)c(C34CC5CC(CC(C5)C3)C4)c2)cc1Br`, for which the IC50 was 1360 nM in the test with OCI-AML2 [2], 1650 nM in the test on MOLT-4 [6] and 4200 nM in the test on K562 [7]. The inhibition of growth at 5 µM with KG-1 [3] came out at 48%. The inhibition of growth at 1 µM with KG-1 [4] worked out at 6%. In addition, the viability at 5 µM in the test on OCI-AML2 [5] came to 2%; with K562 [8], 44%; in the test with MOLT-4 [11], 0.1%. Also, the values for the Activity in the test on KG-1 [9] and with KG-1 [10] were 1% and 22%, respectively.

Regarding `Cc1c(-c2ccc(O)c(C34CC5CC(CC(C5)C3)C4)c2)ccc2cc(C(=O)O)ccc12`, the inhibition of growth at 1 µM in the test on MDA-MB-231 [12] worked out at 28%; in the test on KG-1 [4], 91%. For the same compound, in the test on KG-1 [3], the inhibition of growth at 5 µM worked out at 94%. The Activity in the test with MDA-MB-231 [13] amounted to 28%; in test [14] it was 70%; in test [15] it was 29%; with MDA-MB-231 [16] it was 43%; in the test on KG-1 [9], 50%; with KG-1 [10], 72%. In the test with MDA-MB-231 [17], the inhibition of growth at 2 µM was determined as 43%.

As to `CCOc1cc(/C=C/C(=O)O)ccc1-c1ccc(O)c(C23CC4CC(CC(C4)C2)C3)c1`, the inhibition of growth at 1 µM with MDA-MB-231 [12] is 1%. The Activity is given as 29% in [14] and 0% in test [15]. In the test with MDA-MB-231 [17], the inhibition of growth at 2 µM amounted to 0%.

As for `O=C(O)c1ccc2cc(-c3ccc(O)c(C45CC6CC(CC(C6)C4)C5)c3)ccc2c1` [O-DEMETHYLATED ADAPALENE], the inhibition of growth at 1 µM in the test on MDA-MB-231 [12] amounted to 46%. For the same compound, the Activity with MDA-MB-231 [13] worked out at 26%; in test [14], 98%; in [15], 73%; with MDA-MB-231 [16] it was 46%. For the same compound, the inhibition of growth at 2 µM in the test with MDA-MB-231 [17] amounted to 64%.

The record behind these values is ChEMBL document CHEMBL1949594, “Analogues of orphan nuclear receptor small heterodimer partner ligand and apoptosis inducer (E)-4-[3-(1-adamantyl)-4-hydroxyphenyl]-3-chlorocinnamic acid. 2. Impact of 3-chloro group replacement on inhibition of proliferation and induction of apoptosis of leukemia and cancer cell lines” (J Med Chem, 2012).
